Data set [1] addresses 5-hydroxytryptamine receptor 7 (Homo sapiens, UniProt P34969). The data set is described as follows: Inhibition of 5HT7 receptor.
The target in data set [2] is D(3) dopamine receptor (Homo sapiens, UniProt P35462). The data set is described as follows: Inhibition of dopamine D3 receptor.
The target in data set [3] is D(1A) dopamine receptor (Homo sapiens, UniProt P21728). As to the kind of experiment: Inhibition of dopamine D1 receptor.
The target of data set [4] is Alpha-2C adrenergic receptor (Homo sapiens, UniProt P18825). The data set is described as follows: Inhibition of adrenergic Alpha-2C receptor.
The target in data set [5] is D(4) dopamine receptor (Homo sapiens, UniProt P21917). As to the kind of experiment: Inhibition of dopamine D4.4 receptor.
Data set [6] concerns the target 5-hydroxytryptamine receptor 6 (Homo sapiens, UniProt P50406). As to the kind of experiment: Inhibition of 5HT6 receptor.
For data set [7], the target named is Beta-1 adrenergic receptor (Homo sapiens, UniProt P08588). As to the kind of experiment: Inhibition of adrenergic beta-1 receptor.
Data set [8] addresses 5-hydroxytryptamine receptor 2A (Homo sapiens, UniProt P28223). As to the kind of experiment: Inhibition of 5HT2A receptor.
Data set [9] has as its target Alpha-2A adrenergic receptor (Homo sapiens, UniProt P08913). As to the kind of experiment: Inhibition of adrenergic alpha2A receptor.
The target of data set [10] is D(2) dopamine receptor (Homo sapiens, UniProt P14416). The data set is described as follows: Inhibition of dopamine D2 receptor.
A short description of data set [11]: Inhibition of adrenergic alpha1 receptor.
Data set [12] concerns the target T1, C-X-C chemokine receptor type 3 (Homo sapiens, UniProt P49682).
T1 sequence (P49682 whole entry): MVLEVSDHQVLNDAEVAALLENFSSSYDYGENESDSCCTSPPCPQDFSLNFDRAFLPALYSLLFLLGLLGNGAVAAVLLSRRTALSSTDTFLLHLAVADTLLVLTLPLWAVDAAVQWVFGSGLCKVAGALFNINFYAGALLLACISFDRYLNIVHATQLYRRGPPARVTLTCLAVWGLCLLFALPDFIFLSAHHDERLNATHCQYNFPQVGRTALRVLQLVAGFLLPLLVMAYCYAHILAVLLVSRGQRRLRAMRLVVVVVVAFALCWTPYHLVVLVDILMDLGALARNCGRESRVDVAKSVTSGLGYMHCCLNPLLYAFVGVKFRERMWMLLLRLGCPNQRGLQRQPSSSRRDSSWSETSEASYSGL
As to the kind of experiment: Displacement of [125I]I-TAC from human CXCR3 expressed in CHO cells by scintillation proximity assay. The class given is cell-based. An outline of the steps: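 Membranes came from CHO cells transfected with human CXCR3. Serial dilutions of inhibitor were incubated for 2 h at room temperature with 125I-labelled I-TAC (CXCL11), the membranes and WGA-coated PVT beads. Binding was read by scintillation proximity.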
In general terms: Loss of bound radioactivity is the signal in a displacement assay; it reports binding, not function.

For data set [13], the target named is 5-hydroxytryptamine receptor 2B (Homo sapiens, UniProt P41595). As to the kind of experiment: Inhibition of 5HT2B receptor.
Data set [14] has as its target 5-hydroxytryptamine receptor 2C (Homo sapiens, UniProt P28335). As to the kind of experiment: Inhibition of 5HT2C receptor.
Data set [15] deals with T1, C-X-C chemokine receptor type 3. The data set is described as follows: Antagonist activity at human CXCR3 expressed in L1.2 cells assessed as inhibition of I-TAC-induced Ca2+ mobilization by FLIPR assay. The class given is functional, cell-based. In a few lines:
(§1)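 CXCR3-transfected L1.2 mouse pre-B cells were loaded with Fluo-4 and washed. They were pre-incubated with inhibitor for 2 h at room temperature, then stimulated with I-TAC. The transient rise in intracellular Ca2+ was read on a FLIPR.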
(In general: Calcium flux is commonly read through the fluorescence of an indicator in the cells.)

Data set [16] has as its target Cytochrome P450 1A2 (Homo sapiens, UniProt P05177). The data set is described as follows: Inhibition of CYP1A2. The class given is ADME.
The nature of data set [17]: Fraction unbound in rat. The conditions noted are these: in vivo. Type of data set: ADME, organism-based.
The target in data set [18] is Voltage-gated inwardly rectifying potassium channel KCNH2 (Homo sapiens, UniProt Q12809). As to the kind of experiment: Inhibition of human ERG.
Data set [19] is described as follows: Lipophilicity, log P of the compound. The class given is physicochemical. To be noted: octanol/water.
A short description of data set [20]: Solubility in pH 1.0 buffer. The class given is physicochemical.
The target in data set [21] is Cytochrome P450 3A4 (Homo sapiens, UniProt P08684). The data set is described as follows: Inhibition of CYP3A4. Type of data set: ADME.
For data set [22], the target named is Cytochrome P450 2D6 (Homo sapiens, UniProt P10635). The data set is described as follows: Inhibition of CYP2D6. The class given is ADME.
Data set [23] addresses T2, C-X-C chemokine receptor type 3 (Mus musculus, UniProt O88410). As to the kind of experiment: Antagonist activity at mouse CXCR3 expressed in L1.2 cells assessed as inhibition of I-TAC-induced Ca2+ mobilization by FLIPR assay. The class given is functional, cell-based. In a few lines: as §1
Data set [24] can be described thus: Fraction unbound in human. Type of data set: ADME, organism-based. To be noted: in vivo.
The nature of data set [25]: Solubility in pH 6.8 buffer. The class given is physicochemical.
The target of data set [26] is 5-hydroxytryptamine receptor 1A (Homo sapiens, UniProt P08908). The data set is described as follows: Inhibition of 5HT1A receptor.
For data set [27], the target named is Cytochrome P450 2C9 (Homo sapiens, UniProt P11712). The data set is described as follows: Inhibition of CYP2C9. Type of data set: ADME.
Data set [28] has as its target T2, C-X-C chemokine receptor type 3. As to the kind of experiment: Displacement of [125I]I-TAC from mouse CXCR3 expressed in CHO cells by scintillation proximity assay. Type of data set: cell-based.
The target in data set [29] is Cytochrome P450 2C19 (Homo sapiens, UniProt P33261). As to the kind of experiment: Inhibition of CYP2C19. Type of data set: ADME.

In brackets after ≈: the same amount, converted by molar mass. Bounds are passed on as bounds.

Chain of D(2) dopamine receptor (P14416 whole entry): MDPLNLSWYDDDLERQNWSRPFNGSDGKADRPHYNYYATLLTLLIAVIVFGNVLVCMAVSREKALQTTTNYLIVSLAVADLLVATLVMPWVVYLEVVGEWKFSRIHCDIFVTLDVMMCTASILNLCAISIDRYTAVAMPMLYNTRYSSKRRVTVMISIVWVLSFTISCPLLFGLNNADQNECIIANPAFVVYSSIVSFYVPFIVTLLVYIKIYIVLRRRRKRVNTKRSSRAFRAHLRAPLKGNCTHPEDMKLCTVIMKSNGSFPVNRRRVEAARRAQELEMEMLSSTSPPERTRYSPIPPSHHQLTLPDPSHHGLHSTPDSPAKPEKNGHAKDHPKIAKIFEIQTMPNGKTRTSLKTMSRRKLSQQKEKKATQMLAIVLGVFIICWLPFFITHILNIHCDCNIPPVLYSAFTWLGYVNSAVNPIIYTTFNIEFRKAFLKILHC
Chain of D(4) dopamine receptor (P21917 whole entry): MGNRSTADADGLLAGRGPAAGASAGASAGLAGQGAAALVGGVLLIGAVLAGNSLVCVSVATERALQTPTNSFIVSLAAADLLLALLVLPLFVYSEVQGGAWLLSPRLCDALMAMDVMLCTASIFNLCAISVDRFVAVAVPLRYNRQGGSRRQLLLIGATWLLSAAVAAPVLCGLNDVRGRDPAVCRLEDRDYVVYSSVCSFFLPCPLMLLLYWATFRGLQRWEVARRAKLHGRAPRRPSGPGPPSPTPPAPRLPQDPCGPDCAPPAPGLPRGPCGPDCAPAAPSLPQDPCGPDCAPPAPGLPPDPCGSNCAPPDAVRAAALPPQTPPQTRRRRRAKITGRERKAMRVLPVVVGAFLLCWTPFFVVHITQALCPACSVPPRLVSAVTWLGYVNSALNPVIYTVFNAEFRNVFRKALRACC
Chain of Beta-1 adrenergic receptor (P08588 whole entry): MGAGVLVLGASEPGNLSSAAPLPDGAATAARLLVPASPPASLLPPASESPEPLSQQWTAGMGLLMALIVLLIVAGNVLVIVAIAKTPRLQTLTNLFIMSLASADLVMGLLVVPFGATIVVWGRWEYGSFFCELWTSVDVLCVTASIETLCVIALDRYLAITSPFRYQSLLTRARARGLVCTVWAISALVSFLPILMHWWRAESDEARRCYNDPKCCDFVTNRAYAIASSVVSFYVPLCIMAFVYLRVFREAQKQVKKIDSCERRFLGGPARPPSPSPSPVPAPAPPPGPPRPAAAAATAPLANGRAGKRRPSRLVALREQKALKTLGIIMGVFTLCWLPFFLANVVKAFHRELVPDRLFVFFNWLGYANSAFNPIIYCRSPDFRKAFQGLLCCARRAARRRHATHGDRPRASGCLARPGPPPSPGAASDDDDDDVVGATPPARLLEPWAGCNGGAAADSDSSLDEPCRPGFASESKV
Chain of 5-hydroxytryptamine receptor 2A (P28223 whole entry): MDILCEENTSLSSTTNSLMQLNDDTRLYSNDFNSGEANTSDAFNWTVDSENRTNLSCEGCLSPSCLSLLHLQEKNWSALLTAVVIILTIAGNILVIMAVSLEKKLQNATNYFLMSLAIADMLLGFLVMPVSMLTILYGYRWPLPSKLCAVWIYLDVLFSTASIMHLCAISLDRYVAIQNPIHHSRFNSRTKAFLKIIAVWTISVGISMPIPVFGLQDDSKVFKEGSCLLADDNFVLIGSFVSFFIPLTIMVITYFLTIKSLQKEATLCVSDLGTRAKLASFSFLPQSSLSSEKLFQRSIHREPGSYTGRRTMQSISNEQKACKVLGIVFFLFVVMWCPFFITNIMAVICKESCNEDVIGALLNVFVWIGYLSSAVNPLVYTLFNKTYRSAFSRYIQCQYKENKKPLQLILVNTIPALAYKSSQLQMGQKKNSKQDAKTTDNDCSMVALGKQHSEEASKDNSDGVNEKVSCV
Chain of 5-hydroxytryptamine receptor 2C (P28335 whole entry): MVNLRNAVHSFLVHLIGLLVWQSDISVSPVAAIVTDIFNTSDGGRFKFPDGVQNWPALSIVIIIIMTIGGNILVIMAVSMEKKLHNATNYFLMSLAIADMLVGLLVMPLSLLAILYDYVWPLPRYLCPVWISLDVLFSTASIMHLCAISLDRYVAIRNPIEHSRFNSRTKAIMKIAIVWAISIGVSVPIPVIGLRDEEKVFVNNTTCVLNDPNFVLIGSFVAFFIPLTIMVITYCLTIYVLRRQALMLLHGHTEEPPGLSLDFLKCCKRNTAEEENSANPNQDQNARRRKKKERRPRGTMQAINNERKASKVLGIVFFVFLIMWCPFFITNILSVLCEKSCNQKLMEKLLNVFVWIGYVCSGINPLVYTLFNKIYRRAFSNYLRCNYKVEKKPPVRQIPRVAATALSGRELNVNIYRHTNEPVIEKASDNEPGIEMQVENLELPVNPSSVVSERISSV
Chain of 5-hydroxytryptamine receptor 7 (P34969 whole entry): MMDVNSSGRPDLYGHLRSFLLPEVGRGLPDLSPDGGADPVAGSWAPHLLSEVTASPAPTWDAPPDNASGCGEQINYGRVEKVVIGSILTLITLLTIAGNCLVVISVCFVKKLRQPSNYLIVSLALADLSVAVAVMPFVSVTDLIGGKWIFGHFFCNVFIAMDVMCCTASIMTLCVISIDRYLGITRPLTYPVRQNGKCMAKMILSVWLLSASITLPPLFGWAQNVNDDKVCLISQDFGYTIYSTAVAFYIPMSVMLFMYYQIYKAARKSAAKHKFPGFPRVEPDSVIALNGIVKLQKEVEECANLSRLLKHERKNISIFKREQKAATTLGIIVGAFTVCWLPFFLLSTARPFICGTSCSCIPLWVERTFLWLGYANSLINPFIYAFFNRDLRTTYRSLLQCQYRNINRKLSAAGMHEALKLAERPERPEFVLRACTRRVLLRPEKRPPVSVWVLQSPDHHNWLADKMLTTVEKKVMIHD
Chain of 5-hydroxytryptamine receptor 6 (P50406 whole entry): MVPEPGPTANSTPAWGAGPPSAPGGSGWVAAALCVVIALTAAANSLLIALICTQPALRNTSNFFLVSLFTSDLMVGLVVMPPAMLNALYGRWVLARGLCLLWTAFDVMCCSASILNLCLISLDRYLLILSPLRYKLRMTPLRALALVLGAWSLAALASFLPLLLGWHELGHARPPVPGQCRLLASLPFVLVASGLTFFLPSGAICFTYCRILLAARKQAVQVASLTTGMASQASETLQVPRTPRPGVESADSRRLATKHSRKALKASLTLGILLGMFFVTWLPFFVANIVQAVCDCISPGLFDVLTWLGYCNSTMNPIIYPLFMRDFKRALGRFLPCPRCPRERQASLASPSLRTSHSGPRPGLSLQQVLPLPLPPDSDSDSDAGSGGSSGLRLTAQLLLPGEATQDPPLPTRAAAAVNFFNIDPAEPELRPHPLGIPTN
Chain of D(3) dopamine receptor (P35462 whole entry): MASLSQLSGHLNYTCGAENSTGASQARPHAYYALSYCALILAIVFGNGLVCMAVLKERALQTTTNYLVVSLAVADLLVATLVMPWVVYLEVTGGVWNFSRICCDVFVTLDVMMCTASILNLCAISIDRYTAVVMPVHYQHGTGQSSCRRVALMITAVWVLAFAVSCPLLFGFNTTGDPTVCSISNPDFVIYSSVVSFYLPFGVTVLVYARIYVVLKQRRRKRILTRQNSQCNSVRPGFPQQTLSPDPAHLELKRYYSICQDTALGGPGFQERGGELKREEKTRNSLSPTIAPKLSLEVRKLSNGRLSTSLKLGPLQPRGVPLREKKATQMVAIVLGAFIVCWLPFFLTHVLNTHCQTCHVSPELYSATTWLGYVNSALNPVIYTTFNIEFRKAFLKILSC
Chain of D(1A) dopamine receptor (P21728 whole entry): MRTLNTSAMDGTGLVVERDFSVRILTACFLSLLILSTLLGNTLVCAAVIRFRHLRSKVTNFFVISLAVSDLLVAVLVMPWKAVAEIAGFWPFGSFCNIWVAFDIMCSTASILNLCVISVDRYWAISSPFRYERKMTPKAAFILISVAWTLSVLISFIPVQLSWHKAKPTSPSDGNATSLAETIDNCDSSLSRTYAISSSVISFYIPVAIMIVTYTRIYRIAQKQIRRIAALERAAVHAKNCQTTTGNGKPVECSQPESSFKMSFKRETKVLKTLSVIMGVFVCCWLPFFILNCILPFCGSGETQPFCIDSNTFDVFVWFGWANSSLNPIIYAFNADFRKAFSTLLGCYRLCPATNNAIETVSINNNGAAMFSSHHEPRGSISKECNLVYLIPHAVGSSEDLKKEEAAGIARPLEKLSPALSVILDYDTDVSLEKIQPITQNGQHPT
Chain of 5-hydroxytryptamine receptor 2B (P41595 whole entry): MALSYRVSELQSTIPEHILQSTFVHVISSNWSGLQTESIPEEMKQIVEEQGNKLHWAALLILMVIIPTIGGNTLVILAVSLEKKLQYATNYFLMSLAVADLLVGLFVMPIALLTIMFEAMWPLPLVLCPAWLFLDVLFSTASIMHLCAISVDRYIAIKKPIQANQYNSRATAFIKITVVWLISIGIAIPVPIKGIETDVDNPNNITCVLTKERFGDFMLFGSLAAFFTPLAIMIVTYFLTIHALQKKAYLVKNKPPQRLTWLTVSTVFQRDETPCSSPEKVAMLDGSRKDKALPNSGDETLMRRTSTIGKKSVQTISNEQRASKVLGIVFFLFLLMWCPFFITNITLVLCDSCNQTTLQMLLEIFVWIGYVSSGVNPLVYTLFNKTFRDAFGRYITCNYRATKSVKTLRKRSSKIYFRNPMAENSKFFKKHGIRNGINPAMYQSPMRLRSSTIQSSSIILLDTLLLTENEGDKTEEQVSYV
T2 sequence (O88410 whole entry): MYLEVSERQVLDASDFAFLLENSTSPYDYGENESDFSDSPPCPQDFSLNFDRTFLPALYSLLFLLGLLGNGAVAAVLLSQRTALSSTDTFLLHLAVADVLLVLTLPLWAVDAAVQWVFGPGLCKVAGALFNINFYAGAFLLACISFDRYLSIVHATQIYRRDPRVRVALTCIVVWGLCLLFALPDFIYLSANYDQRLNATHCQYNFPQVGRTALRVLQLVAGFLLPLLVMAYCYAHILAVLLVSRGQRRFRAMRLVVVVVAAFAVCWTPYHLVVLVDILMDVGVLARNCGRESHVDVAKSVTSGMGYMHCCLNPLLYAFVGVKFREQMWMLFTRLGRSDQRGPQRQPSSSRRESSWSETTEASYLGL

With `CCN(CC)C(=O)[C@@H]1C=C2c3cccc4[nH]cc(c34)C[C@H]2NC1`, the IC50 in [1] is 143 nM; in data set [2], greater than 10000 nM; in [3] it was greater than 10 µM; in data set [4], greater than 10000 nM; in [5], greater than 10000 nM; in [6] it was 0.016 µM. Also, the IC50 in data set [7] is greater than 10 µM; in data set [8], 6 nM; in [9], greater than 10000 nM; in [10], greater than 10000 nM; in data set [11], greater than 10 µM; in data set [12] it was greater than 10000 nM. In addition, the values for the IC50 in [13] and in data set [14] were 54 nM and 1290 nM, respectively.

Turning to `CCN(CC)C(=O)[C@@H]1C=C2c3cccc4[nH]cc(c34)C[C@H]2N(C(=O)Nc2ccncc2)C1`, the figures for the IC50 in data set [12] and in [15] were 2000 nM and 6800 nM, respectively.

With `CCN(CC)C(=O)[C@@H]1C=C2c3cccc4[nH]cc(c34)C[C@H]2N(C(=O)Nc2cccnc2)C1`, the IC50 in data set [12] is 285 nM; in data set [15], 67 nM.

`CCN(CC)C(=O)[C@@H]1C=C2c3cccc4[nH]cc(c34)C[C@H]2N(C(=O)Oc2ccccc2)C1`: the IC50 was found to be 803 nM in data set [12] and 809 nM in [15].

With `CCN(CC)C(=O)[C@@H]1C=C2c3cccc4c3c(cn4C)C[C@H]2N(C(=O)Nc2ccccc2)C1`, the IC50 was determined as 220 nM in [12] and 60 nM in [15].

For the molecule `CCN(CC)C(=O)[C@@H]1C=C2c3cccc4[nH]cc(c34)C[C@H]2N(C(=O)NC2CCCCC2)C1`, the IC50 in [12] amounted to 179 nM; in [15], 78 nM.

In the case of `CCN(CC)C(=O)[C@@H]1C=C2c3cccc4c3c(cn4Cc3ccccc3)C[C@H]2N(C(=O)Nc2ccccc2)C1`, the values for the IC50 in data set [12] and in [15] were 590 nM and 510 nM, respectively.

Take `CCN(CC)C(=O)[C@@H]1C=C2c3cccc4[nH]cc(c34)C[C@H]2N(C(=O)Nc2ccc(C)cc2)C1`: the IC50 in data set [12] turned out to be 313 nM; in data set [15] it was 100 nM.

Turning to `CCN(CC)C(=O)[C@@H]1C=C2c3cccc4[nH]cc(c34)C[C@H]2N(C(=O)Nc2ccccn2)C1`, the IC50 in [12] was 428 nM; in data set [15] it was 62 nM.

On to `CCN(CC)C(=O)[C@@H]1CC2c3cccc4[nH]cc(c34)C[C@H]2N(C(=O)Nc2ccccc2)C1` (some centres not stated), for which the IC50 came out at 5300 nM in data set [12] and 1930 nM in [15].

Take `CCN(CC)C[C@@H]1C=C2c3cccc4[nH]cc(c34)C[C@H]2N(C(=O)Nc2ccccc2)C1`: the IC50 in data set [12] and in [15] was greater than 10000 nM each time.

Take `CCN(CC)C(=O)[C@@H]1C=C2c3cccc4[nH]cc(c34)C[C@H]2N(C(=O)N(C)c2ccccc2)C1`: the IC50 in data set [12] and in data set [15] was greater than 10000 nM each time.

With `CCN(CC)C(=O)[C@@H]1C=C2c3cccc4[nH]cc(c34)C[C@H]2N(C(=O)Nc2cc(OC)c(OC)c(OC)c2)C1`, the IC50 was 3050 nM in data set [12] and 564 nM in data set [15].

With `CCN(CC)C(=O)[C@@H]1C=C2c3cccc4[nH]cc(c34)C[C@H]2N(C(=O)Nc2ccccc2C)C1`, the IC50 was 146 nM in data set [12] and 28 nM in data set [15].

For the molecule `CCN(CC)C(=O)[C@@H]1C=C2c3cccc4[nH]cc(c34)C[C@H]2N(C(=O)Nc2cccc(C)c2)C1`, the IC50 was found to be 231 nM in [12] and 45 nM in data set [15].

In data set [12], `CCN(CC)C(=O)[C@H]1C=C2c3cccc4[nH]cc(c34)C[C@H]2N(C(=O)Nc2ccccc2)C1` came in with an IC50 greater than 10000 nM.

Take `CCN(CC)C(=O)[C@@H]1C=C2c3cccc4[nH]cc(c34)C[C@H]2N(C(=O)Nc2ccccc2)C1`: the IC50 in [16] was greater than 10 µM; in data set [1], greater than 10000 nM; in data set [2] it was 660 nM; in data set [3], 4.9 µM; in data set [18], greater than 30 µM; in data set [4], 215 nM. The IC50 in data set [5] was 2650 nM; in data set [21], greater than 10 µM; in [22], greater than 10 µM; in data set [6], 9.58 µM; in [23], 30 nM; in data set [7], 5.76 µM. The IC50 was 750 nM in [8]; 1930 nM in data set [9]; 1590 nM in data set [10]; 4.03 µM in data set [11]; 54 nM in [12]; 18 nM in data set [15]. Besides, the IC50 in data set [26] was 3.6 µM; in data set [27] it was greater than 10 µM; in [13], 2470 nM; in [14], greater than 10000 nM; in data set [28], 200 nM; in data set [29], greater than 10 µM. For the same molecule, the results for the fraction unbound in data set [17] and in data set [24] were 0.02 and 0.01, respectively. Moreover, in [19], the logP was found to be 4.2. Further, the solubility in data set [20] and in data set [25] was 5 µg/mL (≈ 11.7 µM) throughout.

A word on the IC50: it is the point on the concentration scale where inhibition reaches its midpoint. In general, fraction unbound refers to the share of the substance not bound to proteins or other matrix. Broadly, the logP is the decadic logarithm of the partition coefficient of the neutral form, usually between octanol and water. Low readings indicate lower lipophilicity, high ones higher lipophilicity. Broadly, the solubility is the dissolved amount per volume that the medium holds. Higher therefore signals a readily soluble substance.
